ChEMBL document CHEMBL4190408 (J Med Chem, 2018)
In brackets after ≈: the same amount, converted by molar mass. Activity calls are given as the source filed them. The calls are words filed in the database; no cut-off is given here.

Experiments:
[1] = physchem; details: phosphate buffer, pH 7.4
[2] = physchem
[3] = in vitro; details: human
[4] = in vitro; details: mouse
[5] = Thermodynamic solubility of the compound in pH 7.4 solution after 90 mins by UVLC-MS analysis; assay type: physicochemical; details: for solubility thermodynamic at 1.5 h: pH 7.4 solution, pH 7.4, read-out: Therm_solubility
[6] = target: T1, Voltage-gated inwardly rectifying potassium channel KCNH2 (Homo sapiens, UniProt Q12809)
[7] = target: T2, Cytochrome P450 3A4 (Homo sapiens, UniProt P08684); details: liver microsomes
[8] = Fraction unbound in mouse blood; assay type: ADME, tissue-based
[9] = Apparent clearance in Balb/c mouse at 10 mg/kg, po after 1 hr; assay type: ADME, organism-based; details: in vivo
[10] = tested on: Mus musculus; assay: Unbound AUC (infinity) in Balb/c mouse at 10 mg/kg, po after 1 hr; assay type: ADME, organism-based; details: in vivo
[11] = tested on: Mus musculus; assay: Unbound Cmax in Balb/c mouse at 10 mg/kg, po after 1 hr; assay type: ADME, organism-based; details: in vivo
[12] = Clearance in Balb/c mouse at 1 mg/kg, iv; assay type: ADME, organism-based; details: Balb/c, in vivo
In short: (§1)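 Intravenous PK in male Balb/C mice, n=3, at 1 mpk. Vehicle was 30% DMA or 15% NMP, depending on the compound.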

[13] = tested on: Mus musculus; assay: Unbound AUC in Balb/c mouse at 1 mg/kg, iv; assay type: ADME, organism-based; details: in vivo
In short: as §1

[14] = Half life in Balb/c mouse at 1 mg/kg, iv; assay type: ADME, organism-based; details: Balb/c, in vivo
In short: as §1

[15] = Volume of distribution at steady state in Balb/c mouse at 1 mg/kg, iv; assay type: ADME, organism-based; details: Balb/c, in vivo, read-out: Vdss
In short: as §1

[16] = Oral bioavailability in Balb/c mouse at 10 mg/kg after 1 hr; assay type: ADME, organism-based; details: Balb/c, in vivo
In short: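 Male Balb/C mice, n=3. Oral dose of 10 mpk as a homogeneous suspension of crystalline solid in 0.1% Tween 80, 0.1% silicone antifoam, 1% methylcellulose (400 cps) in water. I.v. dose of 1 mpk in 30% DMA or 15% NMP, depending on the compound. Bioavailability was extrapolated from the i.v./p.o. experiments.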

[17] = target: Phosphatidylinositol 4-kinase type 2-alpha (Homo sapiens) (UniProt Q9BTU6); assay: Inhibition of recombinant human full length GST-tagged PI4K2alpha expressed in insect cells at 10 uM
[18] = target: Phosphatidylinositol 4-kinase type 2-beta (Homo sapiens) (UniProt Q8TCG2); assay: Inhibition of recombinant human full length GST-tagged PI4K2beta expressed in insect cells at 10 uM
[19] = target: Phosphatidylinositol 4-kinase alpha (Homo sapiens) (UniProt P42356); assay: Inhibition of PI4K3alpha (unknown origin) at 10 uM
[20] = target: T1, Voltage-gated inwardly rectifying potassium channel KCNH2; remark: listed apart in the source
[21] = target: T2, Cytochrome P450 3A4
[22] = buffer, pH 7.4, 1.5 h

T1 sequence (Q12809 whole entry): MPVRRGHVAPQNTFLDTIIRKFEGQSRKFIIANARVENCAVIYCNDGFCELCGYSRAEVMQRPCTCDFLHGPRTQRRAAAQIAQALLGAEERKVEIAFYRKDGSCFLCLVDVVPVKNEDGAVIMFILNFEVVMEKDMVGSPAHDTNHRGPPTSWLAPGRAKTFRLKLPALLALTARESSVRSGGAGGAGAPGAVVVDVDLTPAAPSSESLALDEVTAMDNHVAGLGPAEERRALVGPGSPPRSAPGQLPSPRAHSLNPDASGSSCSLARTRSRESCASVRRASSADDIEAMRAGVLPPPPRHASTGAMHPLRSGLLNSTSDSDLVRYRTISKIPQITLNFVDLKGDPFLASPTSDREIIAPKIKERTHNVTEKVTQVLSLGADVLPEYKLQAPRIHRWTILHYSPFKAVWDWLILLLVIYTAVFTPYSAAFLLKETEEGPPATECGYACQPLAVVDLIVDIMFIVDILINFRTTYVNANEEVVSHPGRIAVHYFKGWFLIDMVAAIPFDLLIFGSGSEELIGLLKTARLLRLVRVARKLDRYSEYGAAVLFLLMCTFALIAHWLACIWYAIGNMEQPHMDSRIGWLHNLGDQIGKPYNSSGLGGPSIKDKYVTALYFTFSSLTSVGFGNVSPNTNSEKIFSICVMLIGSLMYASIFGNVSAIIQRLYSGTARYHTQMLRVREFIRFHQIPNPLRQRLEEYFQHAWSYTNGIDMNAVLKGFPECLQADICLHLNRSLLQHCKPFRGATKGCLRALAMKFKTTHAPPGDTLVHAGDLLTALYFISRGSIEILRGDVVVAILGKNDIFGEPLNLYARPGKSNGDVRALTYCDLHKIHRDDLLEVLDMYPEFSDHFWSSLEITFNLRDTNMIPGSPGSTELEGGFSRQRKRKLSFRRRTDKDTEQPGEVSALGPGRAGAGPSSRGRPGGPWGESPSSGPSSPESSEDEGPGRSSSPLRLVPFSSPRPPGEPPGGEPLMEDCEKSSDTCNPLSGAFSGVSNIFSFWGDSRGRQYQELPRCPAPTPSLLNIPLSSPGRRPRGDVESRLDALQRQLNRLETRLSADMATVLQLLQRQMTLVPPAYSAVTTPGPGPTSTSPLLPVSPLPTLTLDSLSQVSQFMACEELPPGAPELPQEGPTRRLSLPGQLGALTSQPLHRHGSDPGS
T2 sequence (P08684 whole entry): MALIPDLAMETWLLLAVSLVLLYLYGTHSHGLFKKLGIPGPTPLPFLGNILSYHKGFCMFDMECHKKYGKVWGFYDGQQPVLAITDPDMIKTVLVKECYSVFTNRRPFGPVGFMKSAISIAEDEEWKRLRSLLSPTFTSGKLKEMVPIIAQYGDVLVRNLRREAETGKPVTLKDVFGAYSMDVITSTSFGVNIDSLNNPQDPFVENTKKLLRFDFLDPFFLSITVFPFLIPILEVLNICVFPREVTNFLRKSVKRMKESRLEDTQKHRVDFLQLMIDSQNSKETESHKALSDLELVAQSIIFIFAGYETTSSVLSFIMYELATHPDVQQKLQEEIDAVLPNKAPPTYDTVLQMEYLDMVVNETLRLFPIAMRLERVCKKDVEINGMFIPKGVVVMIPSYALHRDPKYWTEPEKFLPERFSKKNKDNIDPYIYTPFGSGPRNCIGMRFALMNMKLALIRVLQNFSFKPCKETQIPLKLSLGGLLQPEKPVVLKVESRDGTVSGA
Phosphatidylinositol 4-kinase alpha (Homo sapiens), sequence (P42356 whole entry, looked up): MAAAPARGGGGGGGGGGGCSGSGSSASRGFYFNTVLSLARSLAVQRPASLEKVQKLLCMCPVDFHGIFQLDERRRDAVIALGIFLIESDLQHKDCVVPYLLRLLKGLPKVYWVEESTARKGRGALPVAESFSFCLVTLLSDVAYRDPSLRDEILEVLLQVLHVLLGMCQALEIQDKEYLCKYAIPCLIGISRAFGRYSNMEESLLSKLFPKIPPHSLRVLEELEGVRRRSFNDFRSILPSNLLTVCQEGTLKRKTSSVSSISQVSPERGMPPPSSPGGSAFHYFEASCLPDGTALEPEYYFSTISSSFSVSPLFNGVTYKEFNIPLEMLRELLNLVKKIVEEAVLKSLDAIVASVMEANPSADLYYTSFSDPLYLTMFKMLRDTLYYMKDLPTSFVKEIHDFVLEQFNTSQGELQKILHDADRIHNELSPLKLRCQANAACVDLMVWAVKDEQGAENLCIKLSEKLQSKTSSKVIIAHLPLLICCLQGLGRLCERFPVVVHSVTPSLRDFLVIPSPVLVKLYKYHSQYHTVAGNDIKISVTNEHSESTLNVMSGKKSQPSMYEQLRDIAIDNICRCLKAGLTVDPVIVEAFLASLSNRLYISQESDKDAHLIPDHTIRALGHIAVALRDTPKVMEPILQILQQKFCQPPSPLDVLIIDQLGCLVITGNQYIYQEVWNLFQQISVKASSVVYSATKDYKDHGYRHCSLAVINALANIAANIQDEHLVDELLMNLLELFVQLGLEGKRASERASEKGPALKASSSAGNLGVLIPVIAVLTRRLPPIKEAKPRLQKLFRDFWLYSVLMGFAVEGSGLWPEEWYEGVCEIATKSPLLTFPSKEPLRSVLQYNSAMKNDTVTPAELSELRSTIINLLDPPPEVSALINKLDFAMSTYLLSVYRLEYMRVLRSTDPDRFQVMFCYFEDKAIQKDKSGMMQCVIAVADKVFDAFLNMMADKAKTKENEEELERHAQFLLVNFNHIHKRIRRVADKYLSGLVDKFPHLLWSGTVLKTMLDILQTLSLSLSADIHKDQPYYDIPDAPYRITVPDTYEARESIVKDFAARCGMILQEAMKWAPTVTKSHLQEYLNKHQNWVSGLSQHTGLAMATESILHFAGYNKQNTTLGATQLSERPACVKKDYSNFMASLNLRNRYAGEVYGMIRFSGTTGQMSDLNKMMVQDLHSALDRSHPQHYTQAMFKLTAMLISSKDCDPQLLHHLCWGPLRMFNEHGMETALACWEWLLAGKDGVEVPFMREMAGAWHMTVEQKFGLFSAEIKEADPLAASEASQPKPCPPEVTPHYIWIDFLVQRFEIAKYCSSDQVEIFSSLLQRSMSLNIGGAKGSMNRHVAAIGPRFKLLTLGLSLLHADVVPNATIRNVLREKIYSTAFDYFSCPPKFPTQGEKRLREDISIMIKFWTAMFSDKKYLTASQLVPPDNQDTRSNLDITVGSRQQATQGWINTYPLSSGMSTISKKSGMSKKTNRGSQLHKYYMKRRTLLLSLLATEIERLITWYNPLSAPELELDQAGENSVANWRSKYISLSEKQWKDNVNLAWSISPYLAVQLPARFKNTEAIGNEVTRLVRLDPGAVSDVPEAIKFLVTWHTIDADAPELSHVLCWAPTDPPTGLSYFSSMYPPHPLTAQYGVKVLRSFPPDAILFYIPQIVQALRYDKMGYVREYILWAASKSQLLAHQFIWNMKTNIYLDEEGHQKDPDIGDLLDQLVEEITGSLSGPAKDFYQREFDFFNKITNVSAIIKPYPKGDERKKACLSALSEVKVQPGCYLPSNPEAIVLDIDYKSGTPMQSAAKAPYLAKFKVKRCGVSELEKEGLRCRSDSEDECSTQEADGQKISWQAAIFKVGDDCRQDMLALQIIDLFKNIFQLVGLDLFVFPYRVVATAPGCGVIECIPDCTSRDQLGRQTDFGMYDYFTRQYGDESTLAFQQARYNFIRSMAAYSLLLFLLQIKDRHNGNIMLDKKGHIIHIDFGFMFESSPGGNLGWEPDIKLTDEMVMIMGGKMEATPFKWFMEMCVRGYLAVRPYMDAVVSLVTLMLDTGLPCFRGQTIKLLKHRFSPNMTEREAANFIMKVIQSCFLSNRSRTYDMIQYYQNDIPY
Phosphatidylinositol 4-kinase type 2-beta (Homo sapiens), sequence (Q8TCG2 whole entry): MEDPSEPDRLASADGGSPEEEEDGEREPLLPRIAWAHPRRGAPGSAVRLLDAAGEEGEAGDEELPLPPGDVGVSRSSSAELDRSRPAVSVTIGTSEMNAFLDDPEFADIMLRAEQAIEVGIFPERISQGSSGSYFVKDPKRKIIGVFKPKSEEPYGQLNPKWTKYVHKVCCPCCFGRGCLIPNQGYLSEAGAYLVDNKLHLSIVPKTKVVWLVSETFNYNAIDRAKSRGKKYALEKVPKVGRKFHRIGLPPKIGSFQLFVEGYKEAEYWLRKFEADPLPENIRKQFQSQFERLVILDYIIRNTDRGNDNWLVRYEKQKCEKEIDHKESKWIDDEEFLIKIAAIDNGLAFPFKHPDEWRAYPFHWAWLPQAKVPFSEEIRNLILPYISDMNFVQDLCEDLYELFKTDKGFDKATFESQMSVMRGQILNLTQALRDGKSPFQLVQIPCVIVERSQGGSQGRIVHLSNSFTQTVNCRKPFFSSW
Phosphatidylinositol 4-kinase type 2-alpha (Homo sapiens), sequence (Q9BTU6 whole entry): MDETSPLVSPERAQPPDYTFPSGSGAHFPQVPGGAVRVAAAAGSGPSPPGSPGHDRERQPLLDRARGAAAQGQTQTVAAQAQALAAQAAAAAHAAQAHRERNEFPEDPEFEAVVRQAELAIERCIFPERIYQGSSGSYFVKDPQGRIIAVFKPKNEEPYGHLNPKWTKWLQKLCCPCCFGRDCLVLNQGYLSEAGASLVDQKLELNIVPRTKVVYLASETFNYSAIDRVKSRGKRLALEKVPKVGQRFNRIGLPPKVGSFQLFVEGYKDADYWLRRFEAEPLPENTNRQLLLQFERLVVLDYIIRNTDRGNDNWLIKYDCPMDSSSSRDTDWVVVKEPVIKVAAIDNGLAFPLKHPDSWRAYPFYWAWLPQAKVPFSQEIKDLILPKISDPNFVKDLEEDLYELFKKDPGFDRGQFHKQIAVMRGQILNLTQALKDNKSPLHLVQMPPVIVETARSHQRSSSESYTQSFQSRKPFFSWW

SMILES: COc1ccc(NC(=O)N2CCN(c3nc(N)nc4sccc34)[C@@H](C)C2)c(C)c1
- logD at 1.5 h [1]: 2.39
- solubility kinetic at 1.5 h ([2]; buffer, pH 7.4): 82 µM (≈ 33.8 µg/mL)

SMILES: Cc1ccc(NC(=O)N2CCN(c3nc(N)nc4scnc34)CC2)cc1
- logD at 1.5 h [1]: 2.55
- solubility kinetic at 1.5 h ([2]; buffer, pH 7.4): 21 µM (≈ 7.76 µg/mL)

SMILES: COc1ccc(NC(=O)N2CCN(c3nc(N)nc4sc(-c5cccnc5)nc34)CC2)cc1
- microsomal CLint at 0.75 h, 3 µM ([3]; liver microsomes): 35 µL/min/mg
- microsomal CLint at 0.75 h, 3 µM ([4]; liver microsomes): 87 µL/min/mg

SMILES: COc1ccc(NC(=O)N2CCN(c3nc(N)nc4scnc34)CC2)c(C)n1
- logD at 1.5 h [1]: 1.65
- solubility kinetic at 1.5 h ([2]; buffer, pH 7.4): 207 µM (≈ 82.9 µg/mL)

SMILES: COc1ccc(NC(=O)N2CCN(c3nc(N)nc4scnc34)C(C)C2C)cc1 (stereo not drawn)
- Therm_solubility ([5]; buffer, pH 7.4, 1.5 h): Nd(Insoluble)
- IC50 [6]: Nd(Insoluble)
- IC50 [7]: Nd(Insoluble)
- solubility kinetic at 1.5 h ([2]; buffer, pH 7.4): > 350 µM

SMILES: COc1ccc(NC(=O)N2CCN(c3nc(N)nc4c3ncn4C)[C@@H](C)C2)c(C)c1
- solubility thermodynamic at 1.5 h [5]: 150 µM (≈ 61.6 µg/mL)
- fraction unbound [8]: 0.2
- CL/F [9]: 46 mL/min/kg
- fAUC [10]: 1.746 µM·h
- fCmax [11]: 1087 nM
- clearance [12]: 19 mL/min/kg
- fAUC [13]: 0.447 µM·h
- half-life [14]: 48 min
- Vd [15]: 0.8 L/kg
- bioavailability [16]: 39%
- microsomal CLint at 0.75 h, 3 µM ([3]; liver microsomes): 9 µL/min/mg
- microsomal CLint at 0.75 h, 3 µM ([4]; liver microsomes): 10 µL/min/mg
- logD at 1.5 h [1]: 1.35
- solubility kinetic at 1.5 h ([2]; buffer, pH 7.4): > 350 µM

SMILES: Cc1ccccc1NC(=O)N1CCN(c2nc(N)nc3scnc23)CC1
- logD at 1.5 h [1]: 2.12
- solubility kinetic at 1.5 h ([2]; buffer, pH 7.4): 33 µM (≈ 12.2 µg/mL)

SMILES: Cc1ccc(NC(=O)N2CCN(c3nc(N)nc4sc(-c5cccnc5)nc34)CC2)cc1
- inhibition [17]: inactive
- inhibition [18]: inactive
- inhibition [19]: inactive
- IC50 [20]: 2000 nM
- microsomal CLint at 0.75 h, 3 µM ([3]; microsomes): 32 µL/min/mg
- microsomal CLint at 0.75 h, 3 µM ([4]; microsomes): 72 µL/min/mg
- logD at 1.5 h [1]: 3.42
- solubility kinetic at 1.5 h ([2]; pH 7.4 solution): 9 µM (≈ 4.02 µg/mL)

SMILES: COc1ccc(CNC(=O)N2CCN(c3nc(N)nc4scnc34)CC2)cc1
- logD at 1.5 h [1]: 2.22
- solubility kinetic at 1.5 h ([2]; buffer, pH 7.4): 33 µM (≈ 13.2 µg/mL)

SMILES: COc1cc(C)c(NC(=O)N2CCN(c3nc(N)nc4scnc34)CC2)cn1
- logD at 1.5 h [1]: 1.66
- solubility kinetic at 1.5 h ([2]; buffer, pH 7.4): > 350 µM

SMILES: COc1ccc(CC(=O)N2CCN(c3nc(N)nc4scnc34)CC2)cc1OC
- logD at 1.5 h [1]: 1.5
- solubility kinetic at 1.5 h ([2]; buffer, pH 7.4): > 350 µM

SMILES: Cc1cccc(NC(=O)N2CCN(c3nc(N)nc4scnc34)CC2)c1
- logD at 1.5 h [1]: 2.81
- solubility kinetic at 1.5 h ([2]; buffer, pH 7.4): 34 µM (≈ 12.6 µg/mL)

SMILES: COc1ccc(NC(=O)N2CCN(c3nc(N)nc4scnc34)CC2)cn1
- logD at 1.5 h [1]: 1.79
- solubility kinetic at 1.5 h ([2]; buffer, pH 7.4): 293 µM (≈ 113 µg/mL)

SMILES: COc1ccc(NC(=O)N2CCN(c3nc(N)nc4scnc34)[C@@H](C)C2)c(C)c1
- solubility thermodynamic at 1.5 h [5]: 3 µM (≈ 1.24 µg/mL)
- solubility kinetic at 1.5 h ([2]; buffer, pH 7.4): 160 µM (≈ 66.2 µg/mL)

SMILES: Nc1nc(N2CCN(C(=O)Nc3ccccc3)CC2)c2ncsc2n1
- logD at 1.5 h [1]: 2.21
- solubility kinetic at 1.5 h ([2]; buffer, pH 7.4): 178 µM (≈ 63.3 µg/mL)

SMILES: COc1ccc(NC(=O)N2CCN(c3nc(N)nc4sc(-c5ccccc5)nc34)CC2)cc1
- IC50 [20]: 1700 nM
- IC50 [21]: > 20000 nM
- logD [22]: Nd(Insoluble)
- microsomal CLint at 0.75 h, 3 µM ([3]; liver microsomes): 13 µL/min/mg
- microsomal CLint at 0.75 h, 3 µM ([4]; liver microsomes): 20 µL/min/mg
- solubility kinetic at 1.5 h ([2]; buffer, pH 7.4): 6 µM (≈ 2.77 µg/mL)

SMILES: Nc1nc(N2CCN(C(=O)Nc3ccc(OC(F)(F)F)cc3)CC2)c2ncsc2n1
- logD at 1.5 h [1]: 3.39
- solubility kinetic at 1.5 h ([2]; buffer, pH 7.4): 12 µM (≈ 5.27 µg/mL)
